ChEMBL document CHEMBL4265879, “Novel, potent, selective and brain penetrant vasopressin 1b receptor antagonists” (Bioorg Med Chem Lett, 2018)

Key:
Vasopressin V1b receptor = molecular target: T1, Vasopressin V1b receptor (Homo sapiens, UniProt P47901); assay: Displacement of [3H]AVP from human vasopressin V1b receptor expressed in CHO cell membranes after 60 mins by TopCount microplate scintillation counting method
T1 sequence (P47901 whole entry): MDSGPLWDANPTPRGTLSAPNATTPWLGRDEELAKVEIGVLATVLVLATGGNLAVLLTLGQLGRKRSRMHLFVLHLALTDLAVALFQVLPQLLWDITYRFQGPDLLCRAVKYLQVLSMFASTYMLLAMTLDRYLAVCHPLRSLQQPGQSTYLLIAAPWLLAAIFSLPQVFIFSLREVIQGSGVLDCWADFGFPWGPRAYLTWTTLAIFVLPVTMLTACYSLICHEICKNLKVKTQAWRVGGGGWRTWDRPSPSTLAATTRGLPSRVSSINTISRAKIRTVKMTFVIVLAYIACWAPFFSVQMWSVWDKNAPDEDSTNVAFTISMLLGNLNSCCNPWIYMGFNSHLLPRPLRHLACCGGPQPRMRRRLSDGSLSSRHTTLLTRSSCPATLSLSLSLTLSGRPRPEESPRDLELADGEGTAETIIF

Homo sapiens [1] = species: Homo sapiens; assay: Selectivity index, ratio of Ki for human vasopressin V1a receptor to Ki for human vasopressin V1b receptor
Procedure, shortened: (§1)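 Selectivity was calculated from human receptor Ki values as Ki hOT/Ki hV1b or Ki hV1a/Ki hV1b. Each Ki is the mean of at least two experiments (MSR 2.8).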

Homo sapiens [2] = species: Homo sapiens; assay: Selectivity index, ratio of Ki for human oxytocin receptor to Ki for human vasopressin V1b receptor; procedure, shortened: as §1
[3] = Intrinsic clearance in human liver microsomes; assay type: ADME, microsome; conditions: read-out: CLH
Procedure, shortened: (§2)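 Intrinsic clearance was measured in human and rat liver microsomes, in µL/min/mg. Values are means of at least two experiments.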

[4] = Intrinsic clearance in rat liver microsomes; assay type: ADME, microsome; conditions: read-out: CLH; procedure, shortened: as §2
[5] = Elimination half life in rat at 2 mg/kg, iv; assay type: ADME, organism-based; conditions: in vivo, read-out: beta t1/2 (converted)
Procedure, shortened: (§3)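 Rat PK after a 2 mg/kg intravenous dose. Plasma clearance (L/h/kg), terminal half-life (h) and steady-state volume of distribution (L/kg) were derived.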

[6] = Volume of distribution at steady state in rat at 2 mg/kg, iv; assay type: ADME, organism-based; conditions: in vivo, read-out: Vdss; procedure, shortened: as §3
[7] = Clearance in rat plasma at 2 mg/kg, iv; assay type: ADME, organism-based; procedure, shortened: as §3
[8] = Oral bioavailability in rat at 5 mg/kg; assay type: ADME, organism-based; conditions: in vivo
Procedure, shortened: (§4)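 Rat oral dosing, at 10 or 5 mg/kg depending on compound. Oral bioavailability (%) was calculated.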

[9] = Ratio of AUC in rat brain to plasma at 10 mg/kg, ip measured after 8 hrs; assay type: ADME, organism-based; conditions: read-out: Ratio AUC
Procedure, shortened: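 Rats were dosed 10 mg/kg intraperitoneally. Brain and plasma AUC were taken over an 8 h period, and the brain:plasma ratio was calculated from them.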

Cytochrome P450 3A4 = Cytochrome P450 3A4 (Homo sapiens, UniProt P08684); assay: Inhibition of CYP3A4 in human liver microsomes in presence of NADPH and Luciferin BE 50; assay type: ADME
Procedure, shortened: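 CYP3A4 inhibition by co-incubation in human liver microsomes with NADPH and luciferin-BE substrate, with 0.03 mg/mL noted. Result expressed as IC50.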

[10] = Oral bioavailability in rat at 10 mg/kg; assay type: ADME, organism-based; conditions: in vivo; procedure, shortened: as §4

Cytochrome P450 3A4, sequence (P08684 whole entry): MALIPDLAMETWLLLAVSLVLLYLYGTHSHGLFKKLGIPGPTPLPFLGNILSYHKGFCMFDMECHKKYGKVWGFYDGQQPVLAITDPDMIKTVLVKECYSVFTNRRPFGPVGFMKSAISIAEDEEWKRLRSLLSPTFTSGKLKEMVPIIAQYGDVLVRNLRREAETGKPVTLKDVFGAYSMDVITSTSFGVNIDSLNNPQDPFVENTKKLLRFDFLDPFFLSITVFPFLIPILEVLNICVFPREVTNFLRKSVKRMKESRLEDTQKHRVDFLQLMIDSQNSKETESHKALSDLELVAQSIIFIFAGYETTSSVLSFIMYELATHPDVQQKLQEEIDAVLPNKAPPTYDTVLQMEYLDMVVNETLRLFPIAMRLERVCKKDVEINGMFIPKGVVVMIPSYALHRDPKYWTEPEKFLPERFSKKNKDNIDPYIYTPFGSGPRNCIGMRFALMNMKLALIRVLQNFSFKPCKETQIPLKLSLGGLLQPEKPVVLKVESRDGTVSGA

SMILES	Ki (Vasopressin V1b receptor) [nM]	Ratio Ki (Homo sapiens [1])	Ratio Ki (Homo sapiens [2])	microsomal CLint [3] [µL/min/mg]	microsomal CLint [4] [µL/min/mg]	further results
CCOc1ccc(OC)cc1C1(N2CCN(c3ccncc3)CC2)C(=O)N(S(=O)(=O)c2ccc(F)c3cccnc23)c2ccc(C#N)cc21 (configuration not stated)	9	39	21	131	119	
CCOc1ccc(OC)cc1C1(N2CCN(c3ccncc3)CC2)C(=O)N(S(=O)(=O)c2ccc(OC)cc2)c2ccc(C#N)cc21 (configuration not stated)	32		15	93	118	
CCOc1nc(Cl)ccc1C1(N2CCN(c3ccnc(C)c3)CC2)C(=O)N(S(=O)(=O)c2ccc(OC)cn2)c2ccc(C#N)cc21 (single isomer, unassigned; (+)) [listing 1 of 2 here]	0.9			7	22	half-life [5]: > 6 h; Vd [6]: 12 L/kg; clearance [7]: 15 mL/min/kg; bioavailability [8]: 37%; Kp at 8 h [9]: 1; IC50 (Cytochrome P450 3A4): 2000 nM
COc1ccc(S(=O)(=O)N2C(=O)C(c3ccccc3OC)(N3CCN(c4cccnc4)CC3)c3cc(Cl)ccc32)c(OC)c1 (configuration not stated)	18	0.8	0.9	41	348	
COc1ccc(S(=O)(=O)N2C(=O)C(c3ccccc3OC)(N3CCN(c4ccncc4)CC3)c3cc(C#N)ccc32)c(OC)c1 (configuration not stated)	58.5			43	296	
CCOc1ccc(OC)cc1C1(N2CCN(c3ccncc3)CC2)C(=O)N(S(=O)(=O)c2ccc(OC)cc2OC)c2ccc(C#N)cc21 (configuration not stated)	21	21	6	23	41	half-life [5]: 3.4 h; Vd [6]: 2.9 L/kg; clearance [7]: 11.7 mL/min/kg; bioavailability [10]: 22%; Kp at 8 h [9]: 1.1
COc1ccc(S(=O)(=O)N2C(=O)C(c3cc(OC)ccc3OC)(N3CCN(c4ccncc4)CC3)c3cc(C#N)ccc32)c(OC)c1 (configuration not stated)	13	2	2	50	58	
CCOc1cc(OC)ccc1C1(N2CCN(c3ccncc3)CC2)C(=O)N(S(=O)(=O)c2ccc(OC)cc2OC)c2ccc(C#N)cc21 (configuration not stated)	10	34	3	63	34	
COc1ccc(S(=O)(=O)N2C(=O)C(c3cccnc3OC)(N3CCN(C)C(=O)[C@H]3C)c3cc(Cl)ccc32)c(OC)c1 (some centres not stated)	41	1		51	78	
CCOc1ccc(OC)cc1C1(N2CCN(c3ccncc3)CC2)C(=O)N(S(=O)(=O)c2ccc(OC)c3cccnc23)c2ccc(C#N)cc21 (configuration not stated)	2	84	4	33	15	
COc1ccc(S(=O)(=O)N2C(=O)C(c3ccccc3OC)(N3CCN(c4cccnc4)CC3)c3cc(Cl)ccc32)cc1 (configuration not stated)	104					
COc1ccc(S(=O)(=O)N2C(=O)C(c3cccnc3OC)(N3CCN(c4cccnc4)CC3)c3cc(Cl)ccc32)c(OC)c1 (configuration not stated)	45	0.1		19	84	
COc1ccc(S(=O)(=O)N2C(=O)C(c3cccnc3OC)(N3CCN(c4cccnc4)C(=O)C3)c3cc(Cl)ccc32)c(OC)c1 (configuration not stated)	82	1		196	291	
CCOc1nc(Cl)ccc1C1(N2CCN(c3ccncc3)CC2)C(=O)N(S(=O)(=O)c2ccc(OC)cc2OC)c2ccc(C#N)cc21 (configuration not stated)	45			23		
CCOc1nc(Cl)ccc1C1(N2CCN(c3ccnc(C)c3)CC2)C(=O)N(S(=O)(=O)c2ccc(OC)cn2)c2ccc(C#N)cc21 (racemic) [listing 1 of 2 here]		125	69			
CCOc1nc(Cl)ccc1C1(N2CCN(c3ccnc(C)c3)CC2)C(=O)N(S(=O)(=O)c2ccc(OC)cn2)c2ccc(C#N)cc21 (racemic) [listing 2 of 2 here]	1.3					IC50 (Cytochrome P450 3A4): 1200 nM
COc1ncccc1C1(N2CCN(c3cccnc3)CC2)C(=O)N(S(=O)(=O)c2cccc3cccnc23)c2ccc(C#N)cc21 (configuration not stated)	30.2	0.9	3	326	113	
CCOc1ccc(OC)cc1C1(N2CCN(c3ccncc3)CC2)C(=O)N(S(=O)(=O)c2ccc(OC)cn2)c2ccc(C#N)cc21 (configuration not stated)	2	216	230	45	290	
COc1ccc(S(=O)(=O)N2C(=O)C(c3cccnc3OC)(N3CCN(C)C(=O)C3)c3cc(Cl)ccc32)c(OC)c1 (configuration not stated)	192			99	113	
COc1ncccc1C1(N2CCN(c3cccnc3)CC2)C(=O)N(S(=O)(=O)c2cccc3cccnc23)c2ccc(Cl)cc21 (configuration not stated)	15.2	0.5	2	554	156	
COc1ccccc1C1(N2CCN(c3cccnc3)CC2)C(=O)N(S(=O)(=O)c2ccccc2OC)c2ccc(Cl)cc21 (configuration not stated)	47			93	442	
CCOc1ncccc1C1(N2CCN(c3ccncc3)CC2)C(=O)N(S(=O)(=O)c2ccc(OC)cc2OC)c2ccc(C#N)cc21 (configuration not stated)	84			77	168	
COc1ccccc1C1(N2CCN(c3cccnc3)CC2)C(=O)N(S(=O)(=O)c2cccc3cccnc23)c2ccc(Cl)cc21 (configuration not stated)	8	3	10	360	359	
CCOc1nc(Cl)ccc1C1(N2CCN(c3ccnc(C)c3)CC2)C(=O)N(S(=O)(=O)c2ccc(OC)cn2)c2ccc(C#N)cc21 (single isomer, unassigned; (+)) [listing 2 of 2 here]		78	65			
CCOc1nc(Cl)ccc1C1(N2CCN(c3ccncc3)CC2)C(=O)N(S(=O)(=O)c2ccc(OC)cn2)c2ccc(C#N)cc21 (configuration not stated)	1.1	325	201	39	63	IC50 (Cytochrome P450 3A4): 100 nM
CCOc1ccccc1C1(N2CCN(c3ccncc3)CC2)C(=O)N(S(=O)(=O)c2ccc(OC)cc2OC)c2ccc(C#N)cc21 (configuration not stated)	36			43	83	
COc1ccccc1C1(N2CCN(c3cccnc3)CC2)C(=O)N(S(=O)(=O)c2ccccc2)c2ccc(Cl)cc21 (configuration not stated)	233					
COc1ccc(S(=O)(=O)N2C(=O)C(c3cccnc3OC)(N3CCNC(=O)C3)c3cc(Cl)ccc32)c(OC)c1 (configuration not stated)	1340					
